These results are taken from ChEMBL document CHEMBL1142125, “Bioactive lignans from Peperomia duclouxii” (J Nat Prod, 2007).

≈ marks a conversion by molar mass, not a printed value. Where only a bound is given, the exact number is not on record here.

For one assay, the system named is WI-38. The assay is described as follows: Growth inhibition of human WI38 cells. The class given is functional, cell-based. The method in brief:
(§1)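 Growth inhibition assays. WI-38 cells were kept in Eagle's MEM and VA-13 cells in RITC 80-7, both with 10% (v/v) FBS and 80 µg/mL kanamycin. HepG2 cells were kept in D-MEM with 10% (v/v) FBS and 80 µg/mL kanamycin. IC50 is the concentration giving 50% growth inhibition.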

The subject of a further assay is WI-38 VA13. Nature of the assay: Growth inhibition of human VA13 cells. The class given is functional, cell-based. The gist of the method:
as §1

The next assay relates to HepG2. Nature of the assay: Growth inhibition of human HepG2 cells. The class given is functional, cell-based. The gist of the method: as §1
Assay [1] in a line: Effect on calcein accumulation in human multidrug-resistant 2780AD cells at 2.5 ug/mL relative to control. Type of assay: functional, A2780 ADR. The method in brief:
(§2)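 Calcein accumulation assay. Multidrug-resistant human ovarian cancer 2780AD (AD10) cells were grown in RPMI-1640 with 10% (v/v) FBS and 80 µg/mL kanamycin. Calcein formed from calcein AM by endogenous esterase served as the efflux probe. Cells were tested at 0.25, 2.5 and 25 µg/mL. Read-out was fluorescence per well, as the mean of triplicates, expressed relative to the untreated control or to the verapamil positive control.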

The nature of assay [2]: Effect on calcein accumulation in human multidrug-resistant 2780AD cells at 0.25 ug/mL relative to control. Type of assay: functional, A2780 ADR. The method in brief: as §2
Assay [3] can be described thus: Effect on calcein accumulation in human multidrug-resistant 2780AD cells at 25 ug/mL relative to control. The class given is functional, A2780 ADR. The gist of the method: as §2
The nature of assay [4]: Effect on calcein accumulation in human multidrug-resistant 2780AD cells at 2.5 ug/mL relative to verapamil. The class given is functional, A2780 ADR. The method in brief: as §2
Assay [5] is described as follows: Effect on calcein accumulation in human multidrug-resistant 2780AD cells at 0.25 ug/mL relative to verapamil. Type of assay: functional, A2780 ADR. The gist of the method:
as §2

A short description of assay [6]: Effect on calcein accumulation in human multidrug-resistant 2780AD cells at 25 ug/mL relative to verapamil. Type of assay: functional, A2780 ADR. The gist of the method: as §2
In assay [7] the test system is A549. The assay is described as follows: Inhibition of IL-1-alpha-induced ICAM1 in human A549 cells. Type of assay: functional, cell-based. The method in brief: (§3)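 ICAM-1 induction assay. Human A549 cells were grown in RPMI 1640 with heat-inactivated 10% FBS, penicillin G and streptomycin. Cells were stimulated with recombinant IL-1α or TNF-α. Cell-surface ICAM-1 was detected with mouse anti-human ICAM-1 antibody C167 plus a peroxidase-conjugated goat anti-mouse IgG, and an IC50 was derived.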

Assay [8] deals with A549. The assay is described as follows: Inhibition of TNF-alpha-induced ICAM1 in human A549 cells. The class given is functional, cell-based. The gist of the method: as §3
The subject of assay [9] is A549. The assay is described as follows: Cytotoxicity against human A549 cells by MTT assay. Type of assay: cell-based. The gist of the method:
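Cell viability was measured by MTT assay in human A549 cells grown in RPMI 1640 with heat-inactivated 10% FBS, penicillin G and streptomycin. This was done alongside the IL-1α/TNF-α-stimulated ICAM-1 induction assay, and an IC50 was derived.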

Take `COc1cccc2c1C(=O)c1c(O)c3c(c(O)c1C2=O)C[C@@](O)(C(=O)CO)C[C@@H]3O[C@H]1C[C@H](N)[C@H](O)[C@H](C)O1` [DOXORUBICIN]: the IC50 in the assay with WI-38 was 0.76 µg/mL (≈ 1.4 µM); with WI-38 VA13 it was 0.08 µg/mL (≈ 0.147 µM); in the assay on HepG2 it was 0.48 µg/mL (≈ 0.883 µM).
In the case of `COc1ccc(CCN(C)CCCC(C#N)(c2ccc(OC)c(OC)c2)C(C)C)cc1OC` (configuration not stated) [VERAPAMIL], the Activity in assay [1] is on record as 114%; in assay [2] it was 99%; in assay [3], 145%; in assay [4], 100%; in assay [5], 100%; in assay [6], 100%.
With `CC(=O)O[C@H]1C(=O)[C@@]2(C)[C@H]([C@H](OC(=O)c3ccccc3)[C@]3(O)C[C@H](OC(=O)[C@H](O)[C@@H](NC(=O)c4ccccc4)c4ccccc4)C(C)=C1C3(C)C)[C@]1(OC(C)=O)CO[C@@H]1C[C@@H]2O` [PACLITAXEL], the IC50 in the assay with WI-38 was found to be 0.02 µg/mL (≈ 0.0234 µM); with WI-38 VA13, 0.01 µg/mL (≈ 0.0117 µM); in the assay with HepG2, 0.05 µg/mL (≈ 0.0586 µM).
In the same order, the values of `COc1cc([C@H]2OC[C@H]3[C@@H]2CO[C@@H]3c2ccc3c(c2)OCO3)cc(OC)c1O` are greater than 100 µg/mL, greater than 100 µg/mL and greater than 100 µg/mL.
In the same order, the values of `COc1cc([C@H]2OC[C@@H]3C(c4cc(OC)c(O)c(OC)c4)OC[C@H]23)ccc1O` (some centres not stated) [MEDIORESINOL] are 76.9 µg/mL (≈ 198 µM), greater than 100 µg/mL and 84.7 µg/mL (≈ 218 µM).
Turning to `COc1cc([C@@H]2OC[C@@H]3[C@H]2CO[C@H]3c2cc(OC)c3c(c2)OCO3)cc(O)c1O`, the Activity in assay [1] is recorded as 105%; in assay [2] it was 101%; in assay [3], 169%; in assay [4], 92%; in assay [5], 103%; in [6], 117%. The IC50 was found to be 49.8 µg/mL (≈ 124 µM) with WI-38, 5.3 µg/mL (≈ 13.2 µM) in the assay on WI-38 VA13 and 13.2 µg/mL (≈ 32.8 µM) in the assay on HepG2.
As to `COc1cc([C@H]2OC[C@@H]3C(=O)OC[C@@H]32)cc(OC)c1OC` [ZHEPIRESINOL], the half-inhibitory concentration (IC50) worked out at 57.7 µg/mL (≈ 196 µM) with WI-38, 50.7 µg/mL (≈ 172 µM) with WI-38 VA13 and 60.2 µg/mL (≈ 205 µM) with HepG2.
In the same order, the values of `COc1cc(C[C@H]2CO[C@H](c3cc(OC)c4c(c3)OCO4)[C@H]2CO)cc2c1OCO2` are 74.3 µg/mL (≈ 178 µM), 99.1 µg/mL (≈ 238 µM) and 72 µg/mL (≈ 173 µM).
Turning to `COc1cc([C@@H]2c3c(cc4c(c3OC)OCO4)C[C@H](COC(C)=O)[C@@H]2COC(C)=O)cc(OC)c1O`, the concentration for half-maximal inhibition (IC50) was 107 µM with A549 [7]; 13.4 µM with A549 [8]; 41.3 µg/mL (≈ 82.2 µM) in the assay with WI-38; greater than 316 µM with A549 [9]; 62.4 µg/mL (≈ 124 µM) in the assay on WI-38 VA13; 74.4 µg/mL (≈ 148 µM) in the assay with HepG2.
`COc1cc([C@@H]2OC[C@@H]3[C@H]2CO[C@H]3c2cc(OC)c3c(c2)OCO3)cc(OC)c1O`: the IC50 is 96.6 µg/mL (≈ 232 µM) in the assay with WI-38, greater than 100 µg/mL with WI-38 VA13 and greater than 100 µg/mL with HepG2.
